# Source: PubChem (several laboratories)
# HTR2A ag = mouse Htr2a agonists via beta-arrestin recruitment, primary screen, cell-based, luminescence | 5-hydroxytryptamine receptor 2A (Mus musculus), P35363 | CHO-K1 mHTR2A beta-arrestin complementation; percent of 30 µM serotonin response | activation, % at 7.6 µM | 360,000 compounds, 0.66% hits;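 active means activation above a run cutoff, the mean activation of all tested compounds plus 3 SD, cut at about 14% in these data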;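 further: 0% = plate median of compound wells and 100% = 30 µM serotonin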
# APJ antag = antagonists of human apelin receptor APJ, primary screen, CHO-K1 cells, beta-arrestin complementation, luminescence. P35414. 330,000 compounds, 0.32% hits. inhibition, % at 20 µM. AID 2521, 2010;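 active means inhibition above about 40% at 20 µM, limit read from the data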;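 further: cells challenged with 10 nM apelin-13 agonist together with compound; plate controls were apelin-13 plus DMSO wells for no effect and DMSO wells lacking apelin-13 for full effect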
# Target sequence (P35414 whole entry, looked up): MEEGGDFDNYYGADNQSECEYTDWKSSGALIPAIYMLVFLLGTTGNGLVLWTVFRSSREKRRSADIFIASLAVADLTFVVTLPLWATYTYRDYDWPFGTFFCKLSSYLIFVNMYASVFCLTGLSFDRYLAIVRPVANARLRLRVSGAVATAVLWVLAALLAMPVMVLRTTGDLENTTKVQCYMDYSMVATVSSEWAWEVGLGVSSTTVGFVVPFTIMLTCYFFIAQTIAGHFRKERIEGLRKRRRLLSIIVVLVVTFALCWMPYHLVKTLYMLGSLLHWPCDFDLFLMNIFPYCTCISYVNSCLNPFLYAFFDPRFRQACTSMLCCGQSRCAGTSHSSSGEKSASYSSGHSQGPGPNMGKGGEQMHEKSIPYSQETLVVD
# APJ ag = agonists of human apelin receptor APJ, primary screen, CHO-K1 cells, PathHunter beta-arrestin, luminescence | AID 2520, 2010 | activation, % at 20 µM | P35414 | 330,000 compounds, 0.11% hits | 0% DMSO wells, 100% apelin;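 active means activation more than six SD over the plate average, tested at 20 µM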;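 further: 0% = DMSO alone and 100% = apelin-13 at 10 nM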
#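 Material: engineered CHO-K1 APJ arrestin reporter cells; amount: 1000 CHO-K1 reporter cells seeded per well; incubation: compound stimulation 90 min at 25 °C, detection 60 min; signal: luminescent beta-gal fragment complementation, chemiluminescent substrate; read-out basis: APJ agonist activity; controls: DMSO-only wells as negative, 10 nM Apelin-13 as positive control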
# CXCR6 inh = CXCR6 receptor inhibitors, primary screen, cell-based, beta-arrestin, luminescence, CHO-K1 PathHunter, 1536-well; inhibition, % at 20 µM; 360,000 compounds, 0.36% hits; in the data active means inhibition above about 34%, passing the limit was not always enough;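 further: antagonist mode with CXCL16 agonist at 10 nM final; 0% = 10 nM CXCL16 with DMSO and 100% = unstimulated wells without agonist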
# CCR6 antagonist = CCR6 receptor antagonists, primary screen, cell-based, CHO-K1, luminescence, beta-arrestin, uHTS. C-C chemokine receptor type 6 (Homo sapiens), P51684. CHO-K1 CCR6 PathHunter beta-arrestin, CCL20-stimulated. inhibition, % at 20 µM. 340,000 compounds, 0.49% hits;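 active means compounds whose inhibition of the agonist-driven luminescence signal at 20 µM reaches about 50%, limit read from the data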;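 further: cells stimulated with CCL20 at 14 nM final; plate controls were DMSO with CCL20 for no effect and DMSO without agonist for full effect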
# EBI2 block = EBI2 receptor antagonists, beta-arrestin recruitment, primary screen, cell-based, luminescence, 7a,25-OHC stimulation, uHTS; inhibition, % at 5 µM; 7a,25-OHC stimulated; 360,000 compounds, 0.81% hits; AID 651636, 2012; in the data active means inhibition above about 38%;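 further: enzyme fragment complementation signal reports receptor beta-arrestin coupling in cells; 0% = agonist plus DMSO wells and 100% = wells without agonist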
# OPRM1 ag = OPRM1 agonists via beta-arrestin recruitment, confirmation, counter-screen for mouse HTR2A agonist project, cell-based, luminescence, single concentration; shares compounds with HTR2A ag; U2OS OPRM1 beta-arrestin PathHunter; DMSO 0%, DAMGO 9.3 µM 100%; activation, % at 9.3 µM; 2,300 compounds, 5.3% hits; AID 624380, 2012;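 active means mean activation above the mean of DMSO-only wells plus 3 SD, cut at about 0.5% in these data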
# m5-HT2A ag conf = mouse HTR2A agonists, beta-arrestin recruitment, confirmation, cell-based, luminescence, CHO-K1 PathHunter, triplicate | activation, % at 7.6 µM | 2,300 compounds, 19% hits | DMSO 0%, 30 µM serotonin 100% | shares compounds with HTR2A ag;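 active means mean activation across triplicates above the hit threshold derived in the original primary screen, cut at about 15% in these data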
# EBI2 antag conf = EBI2 antagonist hit retest, beta-arrestin, confirmation, cell-based, single concentration, luminescence, 7a,25-OHC stimulation; 7a,25-OHC antagonism; inhibition, % at 5 µM; 2,400 compounds, 29% hits; AID 651997, 2013; shares compounds with EBI2 block;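 active means inhibition of at least 50%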
# EBI2 agonist = EBI2 agonist activity of antagonist hits, confirmation, counter-screen for EBI2 antagonist project, cell-based, single concentration, agonist mode, luminescence; AID 652000, 2013; activation, % at 5 µM; 2,400 tested, under 10 active; shares compounds with EBI2 block; EBI2-expressing cells, 60 min; 0% vehicle, 100% 7α,25-dihydroxycholesterol control;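 active means activation of at least 50%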
# bGal counter = E. coli beta-galactosidase enzyme inhibition, confirmation, counter-screen for EBI2 antagonist project, biochemical, luminescence, single concentration | shares compounds with EBI2 block | AID 652176, 2013 | inhibition, % at 5 µM | 2,400 compounds, 1% hits | purified beta-galactosidase, luminescent Galacton Star, 15 min;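 active means replicate-average signal at least 3 plate SD below neutral wells, shown as high inhibition, flagging enzyme-inhibiting false positives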;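 further: 0% = DMSO wells with enzyme and 100% = wells lacking enzyme; higher means stronger loss of beta-gal luminescence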
# An asterisk follows results filed as active; . = no result shown. This is a sample that favours compounds with a hit; in the whole collection about 2.1% have one here.
SMILES,HTR2A ag,APJ antag,APJ ag,CXCR6 inh,CCR6 antagonist,EBI2 block,EBI2 antag conf,EBI2 agonist,bGal counter,others
CCCC(=O)c1cc(CP(=O)(OCC)OCC)oc1C,0.2,11.6,-1.1,-2.2,6.1,-4.2,.,.,.,
COc1ccc(OCC(=O)N2CCN(Cc3c[nH]c4ccccc34)CC2)cc1,25.5*,.,.,1.4,-11.2,47.5*,29.0,1.7,2.4,OPRM1 ag=-0.6;m5-HT2A ag conf=16.1*
C[C@@H]1O[C@@H](O[C@@H]2C=C3CCC4C(CC[C@]5(C)[C@@H](c6ccc(=O)oc6)CC[C@]45O)[C@@]3(C)CC2)[C@H](O)[C@H](O)[C@H]1O (stereo partly specified),16.2*,-7.8,11.4,-9.2,-23.5,-47.8,.,.,.,OPRM1 ag=7.7*;m5-HT2A ag conf=27.9*
Cc1ccc(/C=C2/C(=O)NC(=O)N(CCc3ccc(F)cc3)C2=O)o1,-1.4,-9.0,8.4,-13.4,20.5,28.0,.,.,.,
Nc1c(C(=O)NCCN2CCOCC2)c2nc3ccccc3nc2n1Cc1ccccc1,2.4,11.9,-3.6,-1.9,0.3,74.1*,34.1,1.0,6.1,
CN1CC(C(=O)c2ccc(Cl)cc2)C(c2ccc(N(C)C)cc2)C1 (stereo unspecified),-13.3,18.3,-4.1,-6.9,8.1,-2.0,.,.,.,
COC(=O)C1=C(c2c(C)noc2C)C[C@@H]2CC[C@H]1N2C(=O)N1CCC(O)(c2ccc(Cl)cc2)CC1,-4.1,6.7,-1.6,3.5,4.9,41.9*,26.1,-1.3,-18.3,
Nc1c(C(=O)NCCc2ccccc2)c2nc3ccccc3nc2n1CCN1CCOCC1,3.8,21.6,-4.5,2.3,32.1,20.7,.,.,.,
O=C(NCCN1CCOCC1)c1ccc(Cl)nc1,0.8,12.1,-2.3,-1.6,2.8,-15.7,.,.,.,
CCOC(=O)[C@]12Cc3cc(OC)ccc3[C@H]1N(C1CCCCC1)C(=O)c1ccccc12,0.9,.,.,16.7,.,63.8*,20.6,0.8,-15.1,
CC(NCc1ccccc1Cl)C(O)c1ccccc1 (stereo unspecified),-2.2,20.0,-1.9,-4.9,7.2,-2.2,.,.,.,
COc1ccc(-n2nnnc2C(c2ccccc2OC(F)(F)F)N2CCC(n3c(=O)[nH]c4ccccc43)CC2)cc1 (stereo unspecified),15.7*,.,.,7.5,.,8.1,.,.,.,m5-HT2A ag conf=7.1
CN1CCN(C(=O)COc2ccc3ccccc3c2)CC1,0.0,27.9,0.6,-0.2,12.8,52.9*,30.7,-0.6,-7.1,
CC(C)[C@H](NC(=O)N1C[C@H]2C[C@@H](C1)c1cccc(=O)n1C2)C(=O)Nc1ccccc1F,4.8,-46.0,-1.9,4.6,-4.5,-7.0,.,.,.,
CC12CCC3C(CC=C4CC(O)CCC43C)C1C/C(=C\c1cccc(F)c1)C2=O (stereo unspecified),0.8,12.9,5.5,-0.8,-17.1,46.3*,4.9,-0.4,-7.7,
